“And” between values parts separate entries of the source, which are not always exact repeats. Equal entries are not always repeated.
Tests used:
[1] = system: Tubulin (Bos taurus); experiment: The photoincorporation of [3H]AzB-taxol into tubulin was evaluated from polymerized tubulin
[2] = The ratio of AzT-taxol/tubulin covalently bound after irradiation at initial ratio of 1.0
Summary of the method: (§1)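 Tubulin (5 μM) with [3H]AzB-taxol at varied initial ratios, 20 min at 37 °C in Pipes/EGTA/MgSO4/DTT/GTP buffer pH 6.9, then irradiated 20 min at 300 nm. Centrifuged at 40000g, 10 min, 37 °C. Pellet washed repeatedly with 50% ethanol, dissolved in 0.1 M NaOH. Covalent mol/mol from radioactivity and protein.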

[3] = system: Tubulin (Bos taurus); experiment: The photoincorporation of [3H]AzB-taxol into tubulin was evaluated from unpolymerized tubulin on ice
[4] = The ratio of […]/tubulin noncovalently bound […] at initial ratio of 1.0
Summary of the method: (§2)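 Noncovalent binding without irradiation: 5 μM tubulin with varied [3H]AzB-taxol, 20 min at 37 °C. Centrifuged at 40000g; pellets washed with buffer, recentrifuged and dissolved in 0.1 M NaOH. Bound mol/mol from protein and radioactivity.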

[5] = The ratio of AzT-taxol/tubulin covalently bound after irradiation at initial ratio of 2.0
Summary of the method: as §1

[6] = The ratio of AzT-taxol/tubulin noncovalently bound after irradiation at initial ratio of 0.5; conditions: in the assay text read “before irradiation” for “after irradiation”
Summary of the method: as §2

[7] = system: Tubulin (Bos taurus); experiment: The inhibition of photoincorporation of AzB-taxol into tubulin was evaluated in the presence of 7.5 uM of taxol; Complete inhibition
[8] = The ratio of AzT-taxol/tubulin noncovalently bound […] at initial ratio of 3.0
Summary of the method: as §2

[9] = molecular target: Tubulin beta chain (Sus scrofa) (UniProt P02554); experiment: The photoincorporation of [3H]-AzB-taxol into beta-subunit of tubulin was evaluated at initial ratio of 1.0
Sequence of Tubulin beta chain (Sus scrofa) (P02554 whole entry, looked up): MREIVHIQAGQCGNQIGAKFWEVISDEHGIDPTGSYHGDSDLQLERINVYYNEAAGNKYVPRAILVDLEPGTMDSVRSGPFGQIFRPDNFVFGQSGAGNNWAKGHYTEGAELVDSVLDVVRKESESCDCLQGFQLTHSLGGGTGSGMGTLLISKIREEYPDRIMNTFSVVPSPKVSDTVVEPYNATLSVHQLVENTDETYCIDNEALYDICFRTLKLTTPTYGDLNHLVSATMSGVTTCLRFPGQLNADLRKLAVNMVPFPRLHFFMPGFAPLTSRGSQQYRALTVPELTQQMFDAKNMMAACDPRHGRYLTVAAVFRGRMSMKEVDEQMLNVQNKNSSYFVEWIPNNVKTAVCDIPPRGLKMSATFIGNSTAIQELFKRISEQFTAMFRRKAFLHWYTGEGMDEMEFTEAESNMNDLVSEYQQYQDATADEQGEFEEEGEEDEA

[10] = system: Tubulin alpha chain (Bos taurus); experiment: The photoincorporation of [3H]AzB-taxol into alpha-subunit of tubulin was evaluated at initial ratio of 1.0
[11] = The ratio of AzT-taxol/tubulin covalently bound after irradiation at initial ratio of 4.0
Summary of the method: as §1

[12] = The ratio of AzT-taxol/tubulin covalently bound after irradiation at initial ratio of 0.5
Summary of the method: as §1

[13] = system: Tubulin (Bos taurus); experiment: The incorporation of [3H]AzB-taxol into tubulin was evaluated after irradiation with 350 nM lamp
[14] = The ratio of AzT-taxol/tubulin noncovalently bound […] at initial ratio of 2.0
Summary of the method: as §2

[15] = The ratio of AzT-taxol/tubulin covalently bound after irradiation at initial ratio of 3.0
Summary of the method: as §1

[16] = system: Tubulin (Bos taurus); experiment: The photoincorporation of [3H]AzB-taxol into tubulin was evaluated by preirradiation of the compound
[17] = system: Tubulin (Bos taurus); experiment: The photoincorporation of [3H]AzB-taxol into tubulin was evaluated from tubulin in 8M urea
[18] = system: Tubulin (Bos taurus); experiment: The incorporation of [3H]AzB-taxol into tubulin was evaluated after irradiation with 300 nM lamp
[19] = molecular target: Tubulin beta chain (Sus scrofa) (UniProt P02554); experiment: The photoincorporation of [3H]AzB-taxol into beta-subunit of tubulin was evaluated at initial ratio of 0.5
[20] = system: Tubulin (Bos taurus); experiment: The photoincorporation of [3H]AzB-taxol into tubulin was evaluated by incubation in dark
[21] = system: Tubulin (Bos taurus); experiment: The incorporation of [3H]AzB-taxol into tubulin was evaluated after irradiation with 254 nM lamp
[22] = molecular target: Tubulin alpha chain (Sus scrofa) (UniProt P02550); experiment: The photoincorporation of [3H]AzB-taxol into alpha-subunit of tubulin was evaluated at initial ratio of 0.5
Sequence of Tubulin alpha chain (Sus scrofa) (P02550 whole entry, looked up): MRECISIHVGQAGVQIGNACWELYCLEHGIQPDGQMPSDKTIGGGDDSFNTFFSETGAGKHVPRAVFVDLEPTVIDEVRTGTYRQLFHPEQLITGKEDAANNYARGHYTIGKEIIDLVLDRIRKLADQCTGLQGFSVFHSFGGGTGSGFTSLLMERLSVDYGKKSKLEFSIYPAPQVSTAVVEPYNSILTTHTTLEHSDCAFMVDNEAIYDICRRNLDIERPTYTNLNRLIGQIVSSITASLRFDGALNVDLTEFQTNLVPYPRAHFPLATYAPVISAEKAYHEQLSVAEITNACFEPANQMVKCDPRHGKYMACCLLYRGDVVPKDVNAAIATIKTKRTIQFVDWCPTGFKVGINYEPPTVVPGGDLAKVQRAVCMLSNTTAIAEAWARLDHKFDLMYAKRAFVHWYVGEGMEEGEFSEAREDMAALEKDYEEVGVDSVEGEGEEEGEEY
Summary of the method: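 Tubulin (5 μM) with [3H]AzB-taxol at the stated initial ratio, 20 min at 37 °C, then irradiated 20 min at 300 nm. Ethanol-washed precipitate run on SDS-PAGE (7.5% running gel, 3% stacking gel) and stained with Coomassie. α- and β-bands excised, dissolved in 30% H2O2 at 65 °C and counted; results are % of incorporation per subunit, n = 2–3 experiments.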

[23] = The ratio of […]/tubulin noncovalently bound […] at initial ratio of 4.0
Summary of the method: as §2

- Amount incorporated (M (M of tubulin)-1) [1]: 0.15
- Ratio [2]: 0.17
- Amount incorporated (M (M of tubulin)-1) [3]: 0.03
- Ratio [4]: 0.85
- Ratio [5]: 0.23
- Ratio [6]: 0.5
- Incorporated [7]: Complete inhibition
- Ratio [8]: 1.2
- Incorporated [9]: 86%
- Incorporated [10]: 14%
- Ratio [11]: 0.24
- Ratio [12]: 0.13
- Amount incorporated (M (M of tubulin)-1) [13]: 0.025
- Ratio [14]: 1.22
- Ratio [15]: 0.23
- Amount incorporated (M (M of tubulin)-1) [16]: 0.016
- Amount incorporated (M (M of tubulin)-1) [17]: 0.015
- Amount incorporated (M (M of tubulin)-1) [18]: 0.12
- Incorporated [19]: 80% and 81%
- Amount incorporated (M (M of tubulin)-1) [20]: 0.008
- Amount incorporated (M (M of tubulin)-1) [21]: 0.13
- Incorporated [22]: 20% and 19%
- Ratio [23]: 1.19
Structure (SMILES): CC(=O)O[C@H]1C(=O)[C@@]2(C)C([C@H](OC(=O)c3ccccc3)[C@]3(O)C[C@H](OC(=O)[C@H](O)C(NC(=O)c4ccc(N=[N+]=[N-])cc4)c4ccccc4)C(C)=C1C3(C)C)[C@]1(OC(C)=O)CO[C@@H]1C[C@@H]2O (stereo partly drawn)
